# Key:
# [1] = target: GABA-A receptor; anion channel (Homo sapiens) (UniProt P14867+P47870+P18507+P28472+P48169+Q99928+Q9UN88+P34903+O00591+O14764+Q8N1C3+P18505+P78334+P47869+P31644+Q16445); assay: Percent inhibition [3H]Ro-151788 binding to Benzodiazepine receptor from bovine brain membrane at 10 uM; details: Bos taurus, target entry is the homologue from another species
# [2] = target: GABA-A receptor; anion channel; set-up: species or system Bos taurus
# [3] = test system: Mus musculus; assay: Percent anticonvulsant activity against pentylenetetrazole (PTZ)-induced attacks at 10 mg/kg peroral dose; type: functional; details: route oral
# In short: (§1)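 Male CD-1 mice dosed po in 1% carboxymethylcellulose, 30 min before PTZ (90 mg/kg sc, in 0.9% saline). Occurrence of clonic generalized convulsions noted over 30 min; χ² analysis vs control mice.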
# [4] = test system: Mus musculus; assay: Percent anticonvulsant activity against pentylenetetrazole (PTZ)-induced attacks at 100 mg/kg peroral dose; type: functional; details: route oral; in short: as §1
# [5] = test system: Mus musculus; assay: Percent anticonvulsant activity against pentylenetetrazole (PTZ)-induced attacks at 3 mg/kg peroral dose; type: functional; details: route oral; in short: as §1
# [6] = test system: Mus musculus; assay: Percent anticonvulsant activity against pentylenetetrazole (PTZ)-induced attacks at 30 mg/kg peroral dose; type: functional; details: route oral; in short: as §1
# [7] = test system: Mus musculus; assay: Anxiolytic activity in mice using light-dark box and % time spent in light was reported at 10 mg/kg peroral dose; type: functional; details: route oral
# In short: (§2)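 Male CD-1 mice (22–24 g) given drug po in 1% carboxymethylcellulose (10 mL/kg). Each mouse placed in the centre of the lighted area facing away from the dark compartment and allowed to explore for 5 min; time spent in the illuminated side and number of transfers between compartments recorded. Tests run between 10:00 and 15:00.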
# [8] = test system: Mus musculus; assay: Anxiolytic activity in mice using light-dark box and % time spent in light was reported at 100 mg/kg peroral dose; type: functional; details: route oral; in short: as §2
# [9] = test system: Mus musculus; assay: Anxiolytic activity in mice using light-dark box and % time spent in light was reported at 30 mg/kg peroral dose; type: functional; details: route oral; in short: as §2
# [10] = test system: Mus musculus; assay: Motor coordination of mouse as number of falls in 30 sec was reported after 10 mg/kg peroral dose using rotarod test; type: functional; details: route oral
# In short: (§3)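 Male CD-1 mice are dosed po in 1% CMC (flumazenil ip). Falls from a rota rod turning at 24 rpm are counted over 30 s, 25 min after drug administration, and compared with vehicle-treated mice. Means ± SEM.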
# [11] = test system: Mus musculus; assay: Motor coordination of mouse as number of falls in 30 sec was reported after 100 mg/kg peroral dose using rotarod test; type: functional; details: route oral
# In short: (§4)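 Male CD-1 mice dosed po (suspension in 1% carboxymethylcellulose, 10 mL/kg). Rota rod turning at 24 rpm; falls from the rod counted over 30 s, 25 min after drug administration.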
# [12] = test system: Mus musculus; assay: Motor coordination of mouse as number of falls in 30 sec was reported after 3 mg/kg peroral dose using rotarod test; type: functional; details: route oral; in short: as §4
# [13] = test system: Mus musculus; assay: Motor coordination of mouse as number of falls in 30 sec was reported after 30 mg/kg peroral dose using rotarod test; type: functional; details: route oral; in short: as §4
# [14] = test system: Mus musculus; assay: Anxiolytic activity in mice using light-dark box and no. of transfers between compartments were reported at 100 mg/kg peroral dose; type: functional; details: route oral; in short: as §2
# [15] = test system: Mus musculus; assay: Anxiolytic activity in mice using light-dark box and no. of transfers between compartments were reported at 30 mg/kg peroral dose; type: functional; details: route oral; in short: as §2
# [16] = test system: Mus musculus; assay: Anxiolytic activity in mice using light-dark box and no. of transfers between compartments were reported at 10 mg/kg peroral dose; type: functional; details: route oral; in short: as §2
# [17] = Displacement of [3H]-Ro-15-1788 from rat GABA-A receptor alpha-2-beta-2-gamma-2 subunits expressed in HEK293 cells; type: cell-based
# In short: (§5)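 Recombinant rat GABA-A subtypes are stably expressed in HEK293 cells grown in MEM/EBSS with 10% FCS at 37 °C. Membranes are made in 10 mM potassium phosphate pH 7.4 and resuspended with 100 mM KCl. Incubation uses 1–2 nM [3H]Ro15-1788 with compound at 10^-9–10^-5 M (≥6 concentrations), 1 h at 4 °C. […] Ki comes from Cheng–Prusoff, n=5, in triplicate.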
# [18] = Displacement of [3H]Ro-151788 from rat GABA-A receptor alpha-5-beta-3-gamma-2 subunits expressed in HEK293 cells; type: cell-based; in short: as §5
# [19] = test system: Mus musculus; assay: Percent anticonvulsant activity against pentylenetetrazole (PTZ)-induced attacks at 1 mg/kg peroral dose; type: functional; details: route oral
# In short: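 Male CD-1 mice are dosed po in 1% CMC (flumazenil ip). PTZ (90 mg/kg sc, in 0.9% saline) is injected 30 min later. Clonic generalized convulsions are scored over 30 min, with % protection compared with controls by χ2 analysis.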
# [20] = test system: Mus musculus; assay: Anxiolytic activity in mice using light-dark box and % time spent in light was reported at 1 mg/kg peroral dose; type: functional; details: route oral
# In short: (§6)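 Light-dark box in male CD-1 mice. Ligands are given po in 1% CMC, flumazenil ip. Each mouse is placed in the centre of the lit area facing away from the dark one and explores for 5 min. Time in the illuminated side and number of transfers between compartments are recorded. Means ± SEM.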
# [21] = test system: Mus musculus; assay: Anxiolytic activity in mice using light-dark box and % time spent in light was reported at 3 mg/kg peroral dose; type: functional; details: route oral; in short: as §2
# [22] = test system: Mus musculus; assay: Motor coordination of mouse as number of falls in 30 sec was reported after 0.3 mg/kg peroral dose using rotarod test; type: functional; details: route oral; in short: as §3
# [23] = test system: Mus musculus; assay: Motor coordination of mouse as number of falls in 30 sec was reported after 1 mg/kg peroral dose using rotarod test; type: functional; details: route oral; in short: as §3
# [24] = test system: Mus musculus; assay: Anxiolytic activity in mice using light-dark box and no. of transfers between compartments were reported at 0.3 mg/kg peroral dose; type: functional; details: route oral; in short: as §6
# [25] = test system: Mus musculus; assay: Anxiolytic activity in mice using light-dark box and no. of transfers between compartments were reported at 1 mg/kg peroral dose; type: functional; details: route oral; in short: as §6
# [26] = test system: Mus musculus; assay: Anxiolytic activity in mice using light-dark box and no. of transfers between compartments were reported at 3 mg/kg peroral dose; type: functional; details: route oral; in short: as §2
# [27] = Anticonvulsant activity electroshock induced convulsions and % lethality obtained at dose of 10 mg/kg; details: mouse, in vivo
# [28] = test system: Mus musculus; assay: Motor coordination of mouse as number of falls in […] was reported after 10 mg/kg peroral dose using rotarod test; type: functional; details: route oral
compound,measurement,setting,value
O=C(Cc1cnn2c1n[n+]([O-])c1ccc(Cl)cc12)OCc1ccccc1,inhibition,[1],32%
O=C(OCc1ccoc1)c1cnn2c1n[n+]([O-])c1ccc(Cl)cc12 [listing 1 of 2 here],Ki,[2],11.4 nM
same,Activity,[3],20%
same,Activity,[4],36.4%
same,Activity,[5],0%
same,Activity,[6],30%
same,Activity,[7],118.95%
same,Activity,[8],127.18%
same,Activity,[9],132.27%
same,No. of falls,[10],0.2
same,No. of falls,[11],0.18
same,No. of falls,[12],0.14
same,No. of falls,[13],0.1
same,No. of transfers,[14],19.7
same,No. of transfers,[15],20.4
same,No. of transfers,[16],16.57
O=C(Cc1cnn2c1n[n+]([O-])c1ccc(Cl)cc12)OCc1ccsc1,inhibition,[1],45%
O=C(CC1C=NN2c3cc(Cl)ccc3[N+]([O-])=NC12)Oc1ccccc1Cl (configuration not stated),inhibition,[1],87%
same,Ki,[2],489 nM
O=C(OCc1cccs1)c1cnn2c1nnc1ccc(Cl)cc12,inhibition,[1],96%
same,Ki,[2],6.26 nM
CN1C(=O)CN=C(c2ccccc2)c2cc(Cl)ccc21.O=C(OCc1ccsc1)c1cnn2c1n[n+]([O-])c1ccc(Cl)cc12,Activity,[3],100%
same,Activity,[7],149.16%
same,No. of falls,[10],0.55
same,No. of transfers,[16],27.9
CC(C)OC(=O)c1cnn2c1n[n+]([O-])c1ccc(Cl)cc12,inhibition,[1],97%
same,Ki,[2],272 nM
CN1C(=O)CN=C(c2ccccc2)c2cc(Cl)ccc21 [DIAZEPAM],Ki,[17],7.8 nM
same,Ki,[18],9.8 nM
same,Activity,[19],93.8%
same,Activity,[5],100%
same,Activity,[20],159.3%
same,Activity,[21],243.2%
same,No. of falls,[22],0.39
same,No. of falls,[23],0.78
same,No. of falls,[12],1.6
same,No. of transfers,[24],22
same,No. of transfers,[25],23.2
same,No. of transfers,[26],16.5
same,mortality,[27],0%
O=C(OCc1ccco1)c1cnn2c1n[n+]([O-])c1ccc(Cl)cc12 [listing 1 of 2 here],inhibition,[1],100%
CN1C(=O)CN=C(c2ccccc2)c2cc(Cl)ccc21.O=C(OCc1ccoc1)c1cnn2c1n[n+]([O-])c1ccc(Cl)cc12,Activity,[3],88.9%
same,No. of falls,[10],0.44
O=C(OCc1ccsc1)c1cnn2c1n[n+]([O-])c1ccc(Cl)cc12 [listing 1 of 2 here],Ki,[2],13.3 nM
same,Activity,[3],18.2%
same,Activity,[5],30%
same,Activity,[6],9%
same,Activity,[7],91.84%
same,Activity,[21],110.3%
same,No. of falls,[10],0.36
same,No. of falls,[12],0.2
same,No. of falls,[13],0.27
same,No. of transfers,[26],15.7
same,No. of transfers,[16],16
Cc1ccc(-c2nc3ccc(C)cn3c2CC(=O)N(C)C)cc1 [ZOLPIDEM],Ki,[18],> 1000 nM
O=C(Cc1cnn2c1n[n+]([O-])c1ccc(Cl)cc12)OCc1cccs1,inhibition,[1],35%
COc1ccccc1COC(=O)Cc1cnn2c1n[n+]([O-])c1ccc(Cl)cc12,inhibition,[1],50%
COc1ccccc1COC(=O)c1cnn2c1nnc1ccc(Cl)cc12,inhibition,[1],97%
same,Ki,[2],1.7 nM
O=C(OCc1ccco1)c1cnn2c1n[n+]([O-])c1ccc(Cl)cc12 [listing 2 of 2 here],Ki,[2],24.4 nM
same,Activity,[3],27.3%
same,Activity,[4],27.3%
same,Activity,[6],7.7%
same,Activity,[7],96.8%
same,Activity,[8],96.16%
same,Activity,[9],125.02%
same,No. of falls,[28],0.27
same,No. of falls,[11],0.45
same,No. of falls,[13],0.08
same,No. of transfers,[14],14
same,No. of transfers,[15],18.6
same,No. of transfers,[16],15.71
O=C(OCc1ccsc1)c1cnn2c1n[n+]([O-])c1ccc(Cl)cc12 [listing 2 of 2 here],inhibition,[1],97%
CCOC(=O)Cc1cnn2c1n[n+]([O-])c1ccc(Cl)cc12,inhibition,[1],53%
CC(OC(=O)c1cnn2c1n[n+]([O-])c1ccc(Cl)cc12)c1ccccc1 (configuration not stated),inhibition,[1],95%
same,Ki,[2],138 nM
CN1C(=O)CN=C(c2ccccc2)c2cc(Cl)ccc21.O=C(OCc1cccs1)c1cnn2c1n[n+]([O-])c1ccc(Cl)cc12,Activity,[5],50%
same,No. of falls,[12],0.3
CN1C(=O)CN=C(c2ccccc2)c2cc(Cl)ccc21.O=C(OCc1ccco1)c1cnn2c1n[n+]([O-])c1ccc(Cl)cc12,Activity,[3],88.9%
same,Activity,[7],142.02%
same,No. of falls,[10],1.55
same,No. of transfers,[16],27.1
O=C(Cc1cnn2c1n[n+]([O-])c1ccc(Cl)cc12)Oc1ccccc1,inhibition,[1],79%
CCOC(=O)c1ncn2c1CN(C)C(=O)c1cc(F)ccc1-2.CN1C(=O)CN=C(c2ccccc2)c2cc(Cl)ccc21,Activity,[4],20%
same,Activity,[8],107%
same,Activity,[9],154.8%
same,No. of falls,[11],0.4
same,No. of transfers,[14],15.6
same,No. of transfers,[15],23
CCOC(=O)c1ncn2c1CN(C)C(=O)c1cc(F)ccc1-2.O=C(OCc1cccs1)c1cnn2c1n[n+]([O-])c1ccc(Cl)cc12,Activity,[8],124.08%
same,No. of transfers,[14],23
O=C(OCC1CCOC1)c1cnn2c1n[n+]([O-])c1ccc(Cl)cc12 (configuration not stated),inhibition,[1],85%
same,Ki,[2],680 nM
O=C(OCc1ccoc1)c1cnn2c1n[n+]([O-])c1ccc(Cl)cc12 [listing 2 of 2 here],inhibition,[1],96%
Cc1ccccc1OC(=O)CC1C=NN2c3cc(Cl)ccc3[N+]([O-])=NC12 (configuration not stated),inhibition,[1],70%
O=C(OCc1cccs1)c1cnn2c1n[n+]([O-])c1ccc(Cl)cc12,inhibition,[1],93%
O=C(OCc1ccncc1)c1cnn2c1n[n+]([O-])c1ccc(Cl)cc12,inhibition,[1],100%
same,Ki,[2],44 nM
COc1ccccc1COC(=O)C1C=NN2c3cc(Cl)ccc3[N+]([O-])=NC12 (configuration not stated),inhibition,[1],100%
same,Ki,[2],1 nM
COc1ccccc1OC(=O)CC1C=NN2c3cc(Cl)ccc3[N+]([O-])=NC12 (configuration not stated),inhibition,[1],88%
same,Ki,[2],171 nM

# Source: ChEMBL document CHEMBL1135690, “Benzodiazepine receptor ligands. 7. Synthesis and pharmacological evaluation of new 3-esters of the 8-chloropyrazolo[5,1-c][1,2,4]benzotriazine 5-oxide. 3-(2-Thienylmethoxycarbonyl) derivative: an anxioselective agent in rodents” (J Med Chem, 2002)
